Source: PubChem BioAssay (several laboratories)
NPY2 pot ag: human NPY-Y2 potentiation or agonism, primary screen | P49146 | activation, % at 3.6 µM | cells expressing NPY-Y2, potentiator/agonist read-out | AID 1359 | 0.45% of 220,000 active; in the data active = activation above about 27%;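 note: cells stimulated with NPY near EC25 plus isoproterenol at EC100; 0% = vehicle plus submaximal agonist and 100% = vehicle plus saturating agonist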
Target sequence (P49146 whole entry, looked up): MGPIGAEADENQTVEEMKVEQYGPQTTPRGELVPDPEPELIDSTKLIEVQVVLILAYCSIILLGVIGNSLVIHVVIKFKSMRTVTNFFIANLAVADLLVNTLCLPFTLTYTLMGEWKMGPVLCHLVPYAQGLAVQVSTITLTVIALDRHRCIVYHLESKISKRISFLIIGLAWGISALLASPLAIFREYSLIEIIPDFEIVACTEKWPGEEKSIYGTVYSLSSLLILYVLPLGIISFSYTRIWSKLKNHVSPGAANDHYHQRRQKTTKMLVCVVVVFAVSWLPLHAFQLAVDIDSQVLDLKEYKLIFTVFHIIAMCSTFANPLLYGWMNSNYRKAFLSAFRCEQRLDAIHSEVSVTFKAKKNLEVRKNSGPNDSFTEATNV
NPY Y1 blocker: antagonists of human neuropeptide Y receptor Y1; HEK293-CNG Y1 cells, membrane potential fluorescence; NPY at EC95, then isoproterenol; 1% of 200,000 active; inhibition, % at 3.6 µM; AID 1040;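 active = inhibition above the campaign mean inhibition of all tested compounds plus 3 SD, cut at about 20% in these data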;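 note: 0% = DMSO wells given NPY plus isoproterenol and 100% = isoproterenol alone without NPY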
Target sequence (P25929 whole entry, looked up): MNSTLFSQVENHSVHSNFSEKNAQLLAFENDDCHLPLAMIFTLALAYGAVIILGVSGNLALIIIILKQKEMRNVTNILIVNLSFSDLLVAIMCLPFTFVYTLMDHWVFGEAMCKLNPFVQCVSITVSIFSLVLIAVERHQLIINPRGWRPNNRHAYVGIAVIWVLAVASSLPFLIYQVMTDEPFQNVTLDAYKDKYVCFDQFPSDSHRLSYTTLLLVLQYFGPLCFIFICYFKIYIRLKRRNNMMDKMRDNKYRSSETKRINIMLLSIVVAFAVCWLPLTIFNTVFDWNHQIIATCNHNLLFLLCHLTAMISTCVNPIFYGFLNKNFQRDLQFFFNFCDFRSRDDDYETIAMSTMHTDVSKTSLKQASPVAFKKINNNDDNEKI
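Material: HEK293 cells with Y1 receptor plus CNG channel; times: compound incubation 1 h at room temperature, readout 45 min post-stimulation; signal: fluorescence, membrane potential probe; read-out basis: fluorescence ratio normalized to % inhibition between controls; benchmarks: full-block control isoproterenol-only wells, zero-block control NPY plus isoproterenol wells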
Mdm2 ligase inh: blocks human Mdm2 ubiquitin ligase activity; 0.11% of 210,000 active; cell-based MDM2 ubiquitination luciferase reporter, 2 h; 0 = plate control, 100 = twice control, blank-subtracted; signal enhancement, % at 5 µM; Q00987;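 active = signal enhancement of 30% or more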;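 note: luminescence tracks abundance of the self-degrading MDM2-luciferase fusion protein; higher signal means inhibition of MDM2 E3 ligase activity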
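Buffer or medium: Cells held in DMEM | Assay system: Stable mammalian line carrying autodegrading MDM2–luciferase fusion reporter | Quantity: 2000 cells/well | Times: 4 h settle plus 2 h compound, 37 °C | Doses: One concentration, 5 µM, with 0.2% DMSO | Technique: Luminescence with SteadyLite reagent, 15 min at room temperature | Benchmarks: Plate controls and plate blanks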
Measles CPE: protection of cells from measles virus | Measles virus-infected cells, CPE protection, absorbance | protection (pct of control), % at 4 µM | 1.5% of 140,000 active; in the data active = protection mostly above about 24%, no sharp cut-off; inactive = mostly below about 26%
NPY-Y1 PAM-ag: human NPY-Y1 potentiation or agonism, primary screen; P25929; NPY-Y1 expressing cells, potentiator/agonist activation; activation, % at 3.6 µM; 0.37% of 220,000 active; AID 1304; in the data active = activation above about 33%, passing the limit was not always enough;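 note: cells stimulated with NPY at EC10 then isoproterenol at EC100; 0% = low agonist plus stimulus and 100% = saturating agonist plus stimulus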
NPY Y2 blocker: antagonists of human neuropeptide Y receptor Y2 | NPY-Y2 expressing cells, antagonist mode | inhibition, % at 2.7 µM | 0.99% of 140,000 active; in the data active = inhibition above about 17%;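 note: 0% = vehicle with agonist challenge and 100% = reference antagonist with challenge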
NPY1 antag conf: confirmation of human neuropeptide Y receptor Y1 antagonists. shares compounds with NPY Y1 blocker. HEK293-CNG NPY-Y1, membrane potential fluorescence, cAMP; NPY challenge against isoproterenol-raised cAMP. inhibition, % at 3.6 µM. 21% of 1,200 active. AID 1254; in the data active = inhibition above about 20%;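 note: 0% = vehicle with agonist plus stimulus and 100% = stimulus alone without agonist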
NPY-Y2 antag ct: antagonizes human NPY-Y2, counter-screen to NPY-Y1 antagonists; HEK293 NPY-Y2 CNG membrane potential fluorescence, antagonism; cells given NPY, then isoproterenol; inhibition, % at 3.6 µM; shares compounds with NPY Y1 blocker; 28% of 1,200 active; in the data active = inhibition above about 17%;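 note: 0% = DMSO with agonist challenge and 100% = reference antagonist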
NPY-Y1 pot conf: human NPY-Y1 potentiation or agonism, confirmation; shares compounds with NPY-Y1 PAM-ag; cell-based NPY-Y1 potentiator/agonist assay; activation, % at 3.6 µM; 20% of 280 active; AID 1546;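 note: cells challenged with NPY at its EC10 plus isoproterenol stimulus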
NPY-Y2 counter: potentiates or activates NPY-Y2, counter-screen for NPY-Y1 hits | shares compounds with NPY-Y1 PAM-ag | HEK293-CNG cells, membrane-potential fluorescence (FLIPR), 1536-well | activation, % at 3.6 µM | 20% of 280 active; in the data active = activation above about 33%
NPY-Y1 ag: counter-screen for NPY-Y1 potentiators: agonists of human NPY-Y1; shares compounds with NPY-Y1 PAM-ag; HEK293 Y1-CNGC, membrane potential fluorescence, agonist mode; activation, % at 3.6 µM; 50% of 280 active; AID 1697;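 active = percent activation above the mean of DMSO-only control wells plus 3 SD of those wells, cut at about 18% in these data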;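 note: cells challenged with isoproterenol plus Ro 20-1724 with no NPY in test wells; Y1 agonism lowers isoproterenol-driven cAMP and reduces probe fluorescence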
NPY-Y2 agonist: human NPY-Y2 agonism as NPY-Y1 counter-screen | shares compounds with NPY-Y1 PAM-ag | activation, % at 3.6 µM | 67% of 280 active | HEK293 Y2-CNGC, membrane potential fluorescence, agonist mode;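 active = activation above the solvent-only control wells' mean plus 3 SD, cut at about 11% in these data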;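 note: 0% = DMSO with isoproterenol and 100% = 40 nM NPY maximal response; agonism lowers cAMP so well fluorescence drops in active wells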
CNGC counter: CNG channel inhibition, counter-screen for NPY-Y1 potentiators. HEK293-CNG parental, isoproterenol cAMP, membrane potential fluorescence. shares compounds with NPY-Y1 PAM-ag. 42% of 280 active. inhibition, % at 3.6 µM;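 active = inhibition above the mean of stimulated solvent-only control wells plus 3 SD, cut at about 22% in these data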;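 note: 0% = isoproterenol-stimulated DMSO wells and 100% = unstimulated DMSO wells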
NPY-Y2 pot conf: confirmation of human NPY-Y2 receptor potentiators or agonists; shares compounds with NPY2 pot ag; cell-based NPY-Y2 potentiator/agonist assay; activation, % at 3.6 µM; 20% of 450 active; AID 1539; in the data active = activation above about 33%
NPY-Y1 counter: counter-screen for NPY-Y2 potentiators or agonists: NPY-Y1 potentiators or agonists | AID 1651 | activation, % at 3.6 µM | shares compounds with NPY2 pot ag | Y1 HEK293-CNG cells, membrane potential fluorescence | 20% of 450 active;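 note: cells stimulated with submaximal NPY then isoproterenol with phosphodiesterase inhibitor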
NPY-Y1 ag 2: human NPY-Y1 agonism as NPY-Y2 potentiator counter-screen. AID 1702. HEK293 Y1-CNGC, membrane potential fluorescence. shares compounds with NPY2 pot ag. 37% of 450 active. activation, % at 3.6 µM;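 active = activation above the mean of DMSO-only control wells plus 3 SD, cut at about 18% in these data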;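 note: cells stimulated with 1 µM isoproterenol plus the PDE inhibitor Ro 20-1724; 0% = isoproterenol with DMSO and no NPY and 100% = 40 nM NPY; Y1 agonists lower the membrane potential dye signal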
CNGC inhibitor: counter-screen for NPY-Y2 potentiators: inhibitors of CNG channel activity | HEK293-CNG parental, isoproterenol cAMP, membrane potential fluorescence | 32% of 450 active | shares compounds with NPY2 pot ag | inhibition, % at 3.6 µM;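 active = inhibition above the control-well mean plus 3 SD of those wells, cut at about 22% in these data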;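 note: 0% = DMSO with isoproterenol and 100% = DMSO without isoproterenol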
NPY-Y2 ag 2: activates human NPY-Y2 receptor in potentiator counter-screen; AID 1710; 56% of 450 active; HEK293 Y2/CNGC cells, membrane potential fluorescence, agonist mode; shares compounds with NPY2 pot ag; activation, % at 3.6 µM;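 active = activation above the mean of solvent-only control wells plus 3 SD, cut at about 10% in these data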;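 note: cells stimulated by isoproterenol with no NPY added so direct agonism is tested; 0% = DMSO with isoproterenol alone and 100% = NPY at EC100 plus isoproterenol; agonism lowers probe fluorescence through less cAMP and CNG channel opening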
Starred values were filed as active, the others as inactive; . = not tested or not shown. Hits are enriched below; roughly 2.8% of the tested compounds scored in any of these assays. Cut-off read from the data, not from the text of the source, unless noted: active = activation above about 45%; inactive = the rest.

SMILES	NPY2 pot ag	NPY Y1 blocker	Mdm2 ligase inh	Measles CPE	NPY-Y1 PAM-ag	NPY Y2 blocker	NPY-Y1 pot conf	NPY-Y2 counter	NPY-Y1 ag	NPY-Y2 agonist	CNGC counter	others
Cc1ccc(-n2ncc3c(SCc4cccnc4)ncnc32)c(C)c1	33*	25*	-25	.	-9	.	.	.	.	.	.	NPY1 antag conf=13;NPY-Y2 antag ct=6;NPY-Y2 pot conf=-17;NPY-Y1 counter=-60;NPY-Y1 ag 2=-50;CNGC inhibitor=-27;NPY-Y2 ag 2=-23
CC(=O)CCCCn1cnc2c1c(=O)n(C)c(=O)n2C	0	1	.	.	4	.	.	.	.	.	.
CC(C)N=c1scc(-c2cccs2)n1/N=C/c1ccc(O)c(O)c1O	21	-4	6	14	52*	-1	51*	39*	53*	26*	21
COC(=O)CNC(=O)CN1C(=O)N(c2cccc(Cl)c2)C(N(O)C(=O)Nc2cccc(Cl)c2)C1(C)C (stereo unspecified)	10	-9	-2	3	49*	-4	46*	29	32*	31*	32*
CCOC(=O)c1[nH]c2ccccc2c1N=CN(CC)CC	-6	-5	-20	6	-6	0	.	.	.	.	.
O=C1CCC2S/C(=C/Nc3ccc(C(F)(F)F)cc3)C(=O)N12 (stereo unspecified)	18	-4	-6	.	39*	.	35	18	22*	25*	30*
COCCCNc1nc2c(c(=O)[nH]c(=O)n2C)n1CC(O)COc1ccccc1 (stereo unspecified)	29	5	-6	6	96*	0	3	2	-1	12*	8
CC(C)CNC(=O)c1ccc(Cl)c(Cl)c1	-6	-1	-16	7	-1	2	.	.	.	.	.
O=C(NCCc1ccccc1)Nc1ccc2c(c1)OCO2	7	2	-35	.	1	.	.	.	.	.	.
O=C(c1ccc2c3c(cccc13)CC2)C1CCCN(Cc2ccncc2)C1 (stereo unspecified)	2	1	3	.	77*	.	-27	-4	-33	-7	-7
Cc1ccc(C)c(C(=O)c2c(C)nc3sccn23)c1	13	4	-7	2	-21	3	.	.	.	.	.
Oc1ccccc1-c1nc2c3ccccc3c3ccccc3c2[nH]1	30	.	-9	.	50*	.	36	28	37*	34*	39*
COc1ccccc1NC(=O)Nc1ccc(-n2ccc(C(F)(F)F)n2)cc1	32	.	-7	.	55*	.	65*	49*	55*	38*	36*
N#Cc1c(-c2ccccc2)c(-c2ccccc2)nn(CC(=O)NNC(=O)Nc2ccc(Cl)c(Cl)c2)c1=O	5	-10	-15	4	38*	-1	43	28	34*	32*	32*
CC(C)CNC(=O)c1ccc(COc2ccc(Cl)cc2Cl)o1	-13	2	3	4	3	4	.	.	.	.	.
O=C1/C(=C/c2ccccn2)SC(=S)N1c1cccc(O)c1	29	.	-7	.	54*	.	57*	38*	41*	37*	32*
O=Cc1cn(CC(=O)N2CCc3ccccc32)c2ccccc12	0	7	-8	.	-12	.	.	.	.	.	.
N#C/C(=C\c1ccc(O)c([N+](=O)[O-])c1)c1nc2ccccc2s1	7	-7	-7	.	39*	.	15	12	9	4	16
CC(CCCC(C)(C)O)NCc1cn[nH]c1-c1ccc2c(c1)OCO2 (stereo unspecified)	-13	-2	4	.	-28	.	.	.	.	.	.
COc1cc(CCC(=O)Nc2ccc(S(=O)(=O)NC3=NCCCCC3)cc2)cc(OC)c1OC	14	4	3	.	-4	.	.	.	.	.	.
O=C(O)C(O)C(O)c1nc2ccccc2[nH]1 (stereo unspecified)	-8	4	-5	.	-6	.	.	.	.	.	.
CCc1cccc2c(/C=N/NC(=O)c3cccc(S(=O)(=O)Nc4ccccc4Cl)c3)c[nH]c12	-2	-9	-4	6	46*	-2	33	27	31*	19*	26*
COc1ccc(N2C(=O)CCC(C(=O)N3CCN(c4ccccn4)CC3)C2c2ccc(F)cc2)cc1 (stereo unspecified)	0	-1	-11	.	1	.	.	.	.	.	.
Cn1c(=O)[nH]c(=O)c2c1nc(N1CCCCC1)n2CCSc1nc2ccccc2o1	7	1	-9	8	40*	0	-3	2	1	9	3
O=C(CCc1ccccc1)Nc1ccccc1F	5	-4	-20	10	-25	1	.	.	.	.	.
CCCC(c1nnnn1CS(=O)(=O)c1ccc(C)cc1)N1CCN(CC)CC1 (stereo unspecified)	-4	-5	-2	.	15	.	.	.	.	.	.
c1ccc(-c2csc3ncnc(NCCN4CCOCC4)c23)cc1	1	-5	-20	21	1	3	.	.	.	.	.
